From PubChem BioAssay
Hits are enriched below; roughly 2.6% of the tested compounds scored in any of these assays.
TAAR1 ag: human TAAR1 agonism; Q96RJ0; CHO RD-HGA16 TAAR1, Fluo-8 calcium fluorescence; vehicle wells 0%, saturating PEA agonist 100%; activation, % at 3 µM; 360,000 compounds, 0.99% hits; AID 624467;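 active means activation above the mean activation of all test compounds in the run plus 3 SD, cut at about 38% in these data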
Target sequence (Q96RJ0 whole entry, looked up): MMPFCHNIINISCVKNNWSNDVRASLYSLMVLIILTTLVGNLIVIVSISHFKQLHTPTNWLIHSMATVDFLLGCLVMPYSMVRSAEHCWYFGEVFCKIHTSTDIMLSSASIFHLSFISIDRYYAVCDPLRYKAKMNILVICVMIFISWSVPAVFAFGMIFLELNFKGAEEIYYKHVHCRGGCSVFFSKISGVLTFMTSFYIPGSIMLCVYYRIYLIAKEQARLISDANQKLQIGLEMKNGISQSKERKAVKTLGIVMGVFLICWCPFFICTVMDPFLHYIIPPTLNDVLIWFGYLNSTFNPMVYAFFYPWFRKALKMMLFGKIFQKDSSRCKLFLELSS
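System: CHO-derived RD-HGA16 cells with stable Gα16 and human TAAR1 / Times: 17-24 h plating, Fluo-8 75 min 37 °C, 30 min RT / Technique: calcium-sensitive Fluo-8 signal, excitation 470-495, emission 515-575 nm / Measure: % activation relative to PEA EC100 response / Benchmarks: DMSO and PEA EC100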
TAAR1 antagonist: human TAAR1 antagonism | Q96RJ0 | CHO RD-HGA16 TAAR1, Fluo-8 calcium fluorescence, antagonist | inhibition, % at 3 µM | 360,000 compounds, 1.5% hits | AID 624466;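 active means inhibition above a per-plate cutoff, the mean inhibition of test compounds on that plate plus 3 SD, cut at about 49% in these data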;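 further: 0% = DMSO plus EC80 beta-PEA response and 100% = DMSO alone without agonist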
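System: CHO RD-HGA16 cells bearing hTAAR1. Reagent: EC80 β-phenethylamine stimulus. Schedule: seeding 17-24 h prior, 75-min 37 °C, 30-min RT dye loading. Signal: Fluo-8 intracellular calcium dye fluorescence, real-time kinetic reads. Read-out: % inhibition from peak post-agonist over basal fluorescence ratio. Benchmarks: vehicle wells and EC80 agonist wells. Replicates: n of 1.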
Platelet DG rel: platelet dense granule release activity. AID 1663. human platelet-rich plasma, SFLLRN dense granule ATP release, luminescence. 300,000 compounds, 0.22% hits. inhibition, %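 (compounds screened at 7.5 µM in platelet-rich plasma)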;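 active means mean replicate score, as percent of positive control, at or above 50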
VLA-4 inh: inhibition in a human VLA-4 binding assay; P13612; inhibition, % (about 7 µM as worked out from the volumes in the protocol); VLA-4 expressing cells, ligand binding flow cytometry; 330,000 compounds, 0.2% hits; AID 2557; in the data active means inhibition above about 50%
Rce1 inh: yeast Ras-converting enzyme inhibition. Q03530. yeast membranes, quenched prenylated peptide cleavage fluorescence. calls only. 290,000 compounds, 0.27% hits;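 active means fall in fluorescence gain of 50% or more versus controls, with final raw signal at or below 3038400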;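 further: plate controls were neutral control wells for no effect and wells lacking membranes for full effect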
TAAR1 nonsel count: counter-screen for TAAR1 antagonists: nonselective antagonists; counterscreen cell line, calcium fluorescence, antagonist mode; 2,400 compounds, 77% hits; shares compounds with TAAR1 antagonist; inhibition, % at 3 µM; in the data active means inhibition above about 22%;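 further: CHO-Ga16 host cells stimulated with ATP at an EC80 level; 0% = agonist EC80 plus vehicle and 100% = vehicle without agonist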
TAAR1 antag conf: human TAAR1 antagonism, confirmed; 2,400 compounds, 40% hits; TAAR1-expressing cells, fluorescence antagonist read-out; inhibition, % at 3 µM; shares compounds with TAAR1 antagonist; AID 651785; in the data active means inhibition above about 49%;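 further: CHO-Ga16 host cells challenged with agonist PEA near its EC80; 0% = agonist at EC80 plus vehicle and 100% = vehicle with no agonist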
Ga16 ag counter: nonselective Ga16 agonism, counter-screen | shares compounds with TAAR1 antagonist | Ga16-expressing cells, calcium fluorescence, agonist counterscreen | activation, % at 3 µM | 2,400 compounds, 18% hits | AID 651953; in the data active means activation above about 12%;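 further: 0% = vehicle wells and 100% = saturating stimulus response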
TAAR1 ag count: TAAR1 agonism, antagonist counter-screen; shares compounds with TAAR1 antagonist; hTAAR1 cell line, fluorescence activation, agonist mode; activation, % at 3 µM; 2,400 compounds, 2% hits; AID 651955; in the data active means activation above about 37%;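 further: CHO cells stably expressing TAAR1 with calcium dye readout; 0% = DMSO vehicle and 100% = full agonist response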
Active calls of the source: *; i = inactive; ? = inconclusive; · = no result shown; ! = not active in a repeat.

SMILES	TAAR1 ag	TAAR1 antagonist	Platelet DG rel	VLA-4 inh	Rce1 inh	TAAR1 nonsel count	TAAR1 antag conf	Ga16 ag counter	TAAR1 ag count
O=C(Nc1ccc2nc(SCc3ccc(Cl)cc3)sc2c1)c1ccccc1C(=O)N1CCOCC1	20.0	76.4*	0.7	12.0	i	33.5*	53.6*	11.1	12.3
Cc1ccc([C@H]2C(C(=O)O)=CC[C@@H](c3ccc(Cl)cc3)N2S(=O)(=O)c2ccc(C)cc2)cc1	5.9	65.9*	·	-26.6	·	11.2	45.7	2.4	0.5
CCN(CC)c1ccc(/C=C(\C#N)C(N)=S)cc1	7.9	0.1	?	-22.0	i	·	·	·	·
CN(Cc1ccccc1)c1nc2c(c(=O)n(C)c(=O)n2C)n1CCCc1ccccc1	8.9	49.4*	-2.9	1.3	i	27.4*	52.0*	17.3*	39.5*
COC(=O)C1=C(C)N(Cc2ccc(C(F)(F)F)cc2)C(=NCc2ccccc2)NC1c1ccccc1 (stereo not drawn)	34.2	50.8*	·	·	·	35.8*	32.2	17.6*	35.7
O=C(NCCN1C(=O)S/C(=C\c2ccccc2)C1=O)C1CCN(S(=O)(=O)c2cccs2)CC1	19.8	67.2*	-10.1	16.7	i	45.7*	51.6*	15.2*	7.7
O=C(c1ccccc1)N1N=C(c2ccccc2)CC1c1ccccc1 (stereo not drawn)	-3.0	-8.2	-4.2	25.3	i	·	·	·	·
COc1ccc(C(=O)CCN2CCC(C)CC2)cc1	3.8	-23.0	0.8	14.9	i	·	·	·	·
CC1(c2nnc(-c3ccc(Cl)cc3)o2)CC(c2c(Cl)cccc2Cl)=NO1 (stereo not drawn)	15.2	56.4*	-1.2	-7.8	i	22.9*	32.1	7.3	8.3
COc1cccc(OC)c1C(=O)Nc1cc(C)nn1-c1nc2ccccc2[nH]1	7.8	69.2*	-6.1	10.4	i	28.3*	48.9*	4.3	-0.3
CCCOc1c(OC)cccc1C1CC(=O)Nc2cc(OC)c(OC)c(OC)c21 (stereo not drawn)	4.0	-2.0	9.5	-4.7	i	·	·	·	·
Cc1cc(-c2ccc(S(=O)(=O)N(C)Cc3ccccc3)cc2)on1	9.2	65.0*	-0.9	-6.2	i	25.8*	50.9*	9.6	16.7
C#CC1(N2CCCCC2)CCCCC1	0.8	-30.3	·	·	·	·	·	·	·
COc1ccc(C2C(C(=O)N3CCN(c4ccccn4)CC3)CC(=O)N2c2ccc(OC)cc2)cc1 (stereo not drawn)	20.0	56.6*	0.7	-8.1	i	25.7*	46.1	12.9*	12.1
CCOc1cc(OCC)cc(C(=O)N2CCC[C@@H]2C(=O)N2CCC[C@@H]2C(=O)NCc2cccc(OC)c2)c1	-0.7	-9.5	·	·	·	·	·	·	·
O=C(C1=C[C@@H](c2coc3ccccc3c2=O)C[C@@H](OCc2ccc(CO)cc2)O1)N1CCN(Cc2ccc3c(c2)OCO3)CC1	12.1	36.7	-0.9	20.6	i	·	·	·	·
CC(=O)c1ccc(OC(=O)c2ccc(Br)o2)cc1	29.3	18.6	-2.3	-0.7	i	·	·	·	·
COc1ccc(N(C(=O)Cn2nnc(-c3ccc(F)cc3)n2)C(C)C(=O)NC2CCCC2)cc1 (stereo not drawn)	-2.9	-7.2	-0.6	-2.9	i	·	·	·	·
Cc1ccc(NC(=O)Cn2nc(C(=O)O)c3ccccc3c2=O)cc1S(=O)(=O)N1CCCCCC1	-3.5	101.7*	·	·	·	35.8*	43.0	8.7	6.0
Cc1c(C(=O)NC(C)c2ccc(-n3ccnc3)cc2)cccc1[N+](=O)[O-] (stereo not drawn)	4.2	-11.7	4.3	2.8	i	·	·	·	·
O=C(Nc1cccc(S(=O)(=O)N2CCCCCC2)c1)c1cc(=O)c2ccccc2o1	12.8	78.8*	0.6	11.7	·	42.3*	57.3*	14.9*	12.7
CCO[C@@H]1OC(C(=O)N2CCN(Cc3ccc4c(c3)OCO4)CC2)=C[C@H](c2ccc(C(F)(F)F)cc2)[C@H]1CCCO	7.3	23.8	-13.2	7.2	i	·	·	·	·
CC(=O)c1ccc(S(=O)(=O)N2CCN(C(=O)c3ccc(COc4ccccc4)o3)CC2)cc1	7.7	42.2	·	·	·	·	·	·	·
CCN(CC(=O)Nc1ccccc1OC)CC(=O)Nc1c(Cl)ccc(C)c1Cl	11.9	57.6*	·	-6.5	i	21.9*	39.7	7.9	8.4
O=C(Cc1ccc(F)cc1)Nc1nc(-c2ccc(F)c(F)c2)cs1	9.6	73.6*	-7.3	8.3	i	34.2*	44.8	6.7	4.0
CC(=O)NCCNC(=O)C1(C)Cc2c(-c3cccc(C(F)(F)F)c3)ccnc2O1 (stereo not drawn)	0.4	-18.4	·	·	·	·	·	·	·
Cc1n[nH]c(C)c1CCc1nc2c3ccccc3nc(SCC(=O)Nc3ccccc3F)n2n1	8.7	61.3*	3.8	-6.6	i	22.6*	37.3	8.5	10.1
COc1ccc(CN2CCN(CC(O)Cn3c4ccccc4c4ccccc43)CC2)cc1 (stereo not drawn)	10.8	7.2	-0.3	-2.1	i	·	·	·	·
CCC(C)Sc1cccc(-c2nc3ccc(C)cn3c2NC2CCCCC2)c1 (stereo not drawn)	24.2	57.4*!	-1.6	12.8	i	35.1*	48.8*	10.7	15.3
